Series [1] is described as follows: Inhibition of HAV 3C expressed in Escherichia coli BL21(DE3) pLysS using Dabcyl-GLRTQSND (edans) G as substrate preincubated for 3 mins before enzyme addition by fluorescence method based Cheng and Prusoff equation analysis. Also on record: species or system Hepatovirus A.
Series [2] is described as follows: Therapeutic index, ratio of CC50 of rhesus monkey FRhK cells to IC50 of antiviral activity against Hepatitis A virus infected in rhesus monkey FRhK4 cells assessed as inhibition in viral adsorption using cells pre-incubated with compound for 24 hrs before viral infection for 1 hr by MTT assay. The format is toxicity, cell-based. Conditions: read-out: Ratio CC50/IC50. In outline: (§1)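 FRhK-4 monolayers in 24-well plates were exposed to non-toxic compound concentrations for 24 h at 37 °C in 5% CO2. Compound was then removed and HAV added for 1 h, after which the inoculum was replaced with medium for 72 h. MTT OD540 was read in triplicate alongside virus-infected and cell-only controls to give IC50. TI = CC50/IC50.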

Series [3] can be described thus: Binding affinity to Hepatitis A virus Protease 3C. Also on record: species or system Hepatovirus A.
Series [4] deals with Hepatovirus A. In words: Antiviral activity against Hepatitis A virus infected in rhesus monkey FRhK4 cells assessed as inhibition in viral replication using cells pre-infected with virus before compound exposure for 72 hrs by MTT assay. The class given is functional, organism-based. As to conditions: FRhK-4, 72 h. The gist of the method: (§2)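 FRhK-4 monolayers were infected with HAV for 1 h. Unbound virus was removed and replaced with medium containing non-toxic compound concentrations, then incubated 72 h at 37 °C in 5% CO2. MTT OD540 was read in triplicate alongside virus-infected and cell-only controls to give IC50. TI = CC50/IC50.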

Series [5] is described as follows: Therapeutic index, ratio of CC50 of rhesus monkey FRhK cells to IC50 for antiviral activity against Hepatitis A virus infected in rhesus monkey FRhK4 cells assessed as inhibition in viral replication using cells pre-infected with virus before compound exposure for 72 hrs by MTT assay. The format is toxicity, cell-based. Conditions: read-out: Ratio CC50/IC50. The gist of the method: as §2

A short description of series [6]: Inhibition of HRV 3C using chromogenic peptide substrate pre-incubated for 15 mins before substrate addition and measured after 1 to 2 hrs by colorimetric method. The gist of the method: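 HRV 3C protease was assayed with a commercial screening kit, with reagents equilibrated to room temperature. Enzyme was incubated with compound for 15 min at room temperature, with enzyme and solvent controls. Substrate was then added and absorbance at 405 nm read in kinetic mode for 1–2 h at 37 °C.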

For series [7], the system named is Hepatovirus A. Description: Antiviral activity against Hepatitis A virus infected in rhesus monkey FRhK4 cells assessed as inhibition in viral adsorption using cells pre-incubated with compound for 24 hrs before viral infection for 1 hr by MTT assay. The format is functional, organism-based. As to conditions: FRhK-4. In outline:
as §1

Series [8] is described as follows: Cytotoxicity against rhesus monkey FRhK4 cells assessed as reduction in cell viability incubated for 48 hrs by MTT assay. The class given is cell-based, Macaca mulatta. In outline: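 FRhK-4 cells (DMEM, 10% FBS) were seeded at 5 X 10^3 cells/well and grown 24 h. They were exposed to compound at 7.8–1000 µg/mL for 48 h at 37 °C in 5% CO2. MTT (5 mg/mL) was added for 4 h, then DMSO for 30 min, and OD540 read. CC50 was derived from the mean of three ODs versus untreated cells.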

Series [9] deals with Hepatovirus A. Description: Antiviral activity against Hepatitis A virus infected in rhesus monkey FRhK4 cells assessed as reduction in virus-induced cytopathic effect incubated for 72 hrs by MTT assay. The format is functional, organism-based. Conditions: FRhK-4, 72 h. In outline:
(§3)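 Virucidal format: HAV (10^6 […] TCID50/0.1 ml) was mixed with an equal volume of non-toxic compound concentrations for 1 h at 37 °C. The mixture was added to FRhK-4 monolayers for 1 h, then replaced with medium for 72 h. MTT OD540 was read in triplicate with virus and cell controls to give IC50. TI = CC50/IC50.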

A short description of series [10]: Therapeutic index, ratio of CC50 of rhesus monkey FRhK cells to IC50 of antiviral activity against Hepatitis A virus infected in rhesus monkey FRhK4 cells. The class given is toxicity, cell-based. As to conditions: read-out: Ratio CC50/IC50. In outline: as §3
The nature of series [11]: Inhibition of HAV 3C expressed in Escherichia coli BL21(DE3) pLysS using Dabcyl-GLRTQSND (edans) G as substrate preincubated for 3 mins before enzyme addition by fluorescence method. Also on record: species or system Hepatovirus A.

≈ marks a conversion by molar mass, not a printed value.

Take `CCNC(=S)NNC(=O)COc1ccc2c(-c3ccccc3)cc(=O)oc2c1`: in series [1], the Ki amounted to 1.9 µM. Also, the selectivity ratio at 1 h in [2] was 8. In series [3], this molecule had a pKd of 6.78. For the same molecule, the IC50 came to 86 µg/mL (≈ 216 µM) in the series with Hepatovirus A [4]; 16.1 µM in [6]; 32.2 µg/mL (≈ 81.1 µM) in the series on Hepatovirus A [7]; 3.1 µg/mL (≈ 7.8 µM) with Hepatovirus A [9]; 17.8 µM in series [11]. Also, in series [5], the selectivity ratio at 72 h is 3. Also, the CC50 at 48 h in [8] amounted to 258 µg/mL (≈ 649 µM). Also, the selectivity ratio in series [10] came to 83.
In turn, `C/C(=N\NC(=O)COc1ccc2c(-c3ccccc3)cc(=O)oc2c1)c1ccc(Br)cc1` registered a Ki in series [1] of 0.217 µM. Further, the selectivity ratio at 1 h in series [2] stood at 88. In addition, the pKd in series [3] came out at 5.53. The IC50 in the series on Hepatovirus A [4] amounted to 62.6 µg/mL (≈ 127 µM); in [6], 6.3 µM; in the series on Hepatovirus A [7], 8.5 µg/mL (≈ 17.3 µM); in the series on Hepatovirus A [9], 1880 µg/mL (≈ 3830 µM); in series [11] it was 7.19 µM. In series [5], the selectivity ratio at 72 h is 12. For the same molecule, in series [8], the 50% cytotoxic concentration (CC50) at 48 h is 752 µg/mL (≈ 1530 µM). Further, in [10], the selectivity ratio was determined as 0.4.
For `C/C(=N\NC(=O)COc1ccc2c(-c3ccccc3)cc(=O)oc2c1)c1ccc(Cl)cc1`, affinity in [1] was put at a Ki of 0.104 µM. In addition, the selectivity ratio at 1 h in series [2] was found to be 22. Also, the pKd in series [3] is recorded as 5.51. Further, the IC50 with Hepatovirus A [4] was found to be 10.7 µg/mL (≈ 23.9 µM); in [6], 4.13 µM; in the series with Hepatovirus A [7] it was 44.4 µg/mL (≈ 99.4 µM); with Hepatovirus A [9] it was 30.5 µg/mL (≈ 68.2 µM); in [11] it was 5.94 µM. For the same molecule, in [5], the selectivity ratio at 72 h worked out at 91. In addition, in series [8], the CC50 at 48 h was determined as 978 µg/mL (≈ 2190 µM). Besides, the selectivity ratio in series [10] was 32.
Consider `Nn1c(S)nnc1COc1ccc2c(-c3ccccc3)cc(=O)oc2c1`, for which, in [2], the selectivity ratio at 1 h amounted to 0.2. In addition, the IC50 in the series on Hepatovirus A [4] stood at 72 µg/mL (≈ 197 µM); in the series with Hepatovirus A [7], 3240 µg/mL (≈ 8840 µM); with Hepatovirus A [9], 216 µg/mL (≈ 590 µM). The selectivity ratio at 72 h in [5] amounted to 9. The CC50 at 48 h in [8] was 648 µg/mL (≈ 1770 µM). For the same molecule, the selectivity ratio in series [10] was 3.

Source of the values: ChEMBL document CHEMBL4390665, “New 4-phenylcoumarin derivatives as potent 3C protease inhibitors: Design, synthesis, anti-HAV effect and molecular modeling” (Eur J Med Chem, 2019).
